This is an account of results in ChEMBL document CHEMBL1155221, “Identification of novel indanylsulfonamide guanylhydrazones as potent 5-HT6 serotonin receptor antagonists” (J Med Chem, 2009).

The target in assay [1] is Sodium-dependent serotonin transporter (Homo sapiens, UniProt P31645). Kind of assay: Inhibition of human SERT.
The target in assay [2] is T1, 5-hydroxytryptamine receptor 6 (Homo sapiens, UniProt P50406). Kind of assay: Antagonist activity at human 5HT6 receptor expressed in HEK293F cells assessed as inhibition of 5-HT-stimulated cAMP production at […] after 30 mins by HTRF assay relative to (+/-)-6-chloro-N-(3-(1-methylpyrrolidin-3-yl)-1H-inden-5-yl)imidazo[2,1-b]thiazole-5-sulfonamide. Type of assay: functional, cell-based.

The target of assay [3] is T1, 5-hydroxytryptamine receptor 6. Kind of assay: Displacement of [3H]LSD from human recombinant 5HT6 receptor expressed in HEK293 cells after 60 mins by liquid scintillation counting. Type of assay: cell-based. Put shortly:
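Competition binding on membranes from HEK-293 cells expressing recombinant human 5-HT6 receptor, with [3H]-LSD as radioligand. […] Values are mean ± SEM of three experiments.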
A general note: In a radioligand displacement assay an active substance lowers the binding of a labelled ligand.

Assay [4] concerns the target T2, Adrenergic receptor alpha-1 (Rattus norvegicus, UniProt P15823+P23944+P43140).
T2 sequence (P15823 whole entry): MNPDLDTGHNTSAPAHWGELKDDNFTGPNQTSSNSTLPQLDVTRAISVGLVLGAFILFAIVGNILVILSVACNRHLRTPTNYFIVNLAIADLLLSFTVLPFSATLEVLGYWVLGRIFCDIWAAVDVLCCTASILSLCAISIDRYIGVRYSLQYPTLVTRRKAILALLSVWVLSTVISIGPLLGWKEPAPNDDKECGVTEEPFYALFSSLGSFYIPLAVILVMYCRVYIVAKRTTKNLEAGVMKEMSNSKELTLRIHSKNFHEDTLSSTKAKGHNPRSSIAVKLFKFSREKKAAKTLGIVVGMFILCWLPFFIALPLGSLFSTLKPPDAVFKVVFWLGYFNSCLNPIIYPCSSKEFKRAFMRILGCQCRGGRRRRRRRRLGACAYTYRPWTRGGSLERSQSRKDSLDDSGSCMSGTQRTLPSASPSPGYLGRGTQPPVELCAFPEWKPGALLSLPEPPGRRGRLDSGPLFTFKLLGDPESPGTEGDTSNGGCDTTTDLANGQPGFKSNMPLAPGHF
T2 sequence (P23944 whole entry): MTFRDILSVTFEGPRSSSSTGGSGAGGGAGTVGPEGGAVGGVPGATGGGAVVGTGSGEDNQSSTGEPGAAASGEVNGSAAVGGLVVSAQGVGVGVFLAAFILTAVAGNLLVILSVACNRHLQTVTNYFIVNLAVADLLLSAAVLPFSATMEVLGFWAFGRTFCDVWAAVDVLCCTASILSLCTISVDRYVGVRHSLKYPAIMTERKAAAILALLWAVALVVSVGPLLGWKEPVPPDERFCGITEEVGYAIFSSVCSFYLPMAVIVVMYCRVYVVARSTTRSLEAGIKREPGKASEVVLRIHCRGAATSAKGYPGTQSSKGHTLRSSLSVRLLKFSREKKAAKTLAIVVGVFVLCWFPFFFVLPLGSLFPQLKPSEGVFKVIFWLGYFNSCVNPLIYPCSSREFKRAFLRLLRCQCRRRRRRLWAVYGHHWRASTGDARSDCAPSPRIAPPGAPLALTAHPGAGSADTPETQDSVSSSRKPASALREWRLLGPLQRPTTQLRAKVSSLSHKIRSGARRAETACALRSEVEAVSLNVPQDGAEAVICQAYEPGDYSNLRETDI
T2 sequence (P43140 whole entry): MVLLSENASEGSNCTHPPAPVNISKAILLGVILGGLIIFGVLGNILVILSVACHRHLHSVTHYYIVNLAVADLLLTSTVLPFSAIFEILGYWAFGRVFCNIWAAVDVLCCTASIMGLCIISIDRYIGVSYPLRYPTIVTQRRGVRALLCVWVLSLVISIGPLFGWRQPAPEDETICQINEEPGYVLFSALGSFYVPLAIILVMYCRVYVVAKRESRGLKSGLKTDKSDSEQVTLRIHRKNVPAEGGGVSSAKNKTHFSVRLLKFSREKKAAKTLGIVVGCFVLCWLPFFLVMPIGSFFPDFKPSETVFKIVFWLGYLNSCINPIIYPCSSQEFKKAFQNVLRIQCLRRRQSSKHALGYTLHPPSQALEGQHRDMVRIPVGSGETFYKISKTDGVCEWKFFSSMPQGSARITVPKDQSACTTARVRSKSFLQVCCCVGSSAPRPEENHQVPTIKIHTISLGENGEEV
Kind of assay: Inhibition of rat alpha 1 adrenoceptor.

In assay [5] the target is T3, 5-hydroxytryptamine receptor 2C (Homo sapiens, UniProt P28335).
T3 sequence (P28335 whole entry): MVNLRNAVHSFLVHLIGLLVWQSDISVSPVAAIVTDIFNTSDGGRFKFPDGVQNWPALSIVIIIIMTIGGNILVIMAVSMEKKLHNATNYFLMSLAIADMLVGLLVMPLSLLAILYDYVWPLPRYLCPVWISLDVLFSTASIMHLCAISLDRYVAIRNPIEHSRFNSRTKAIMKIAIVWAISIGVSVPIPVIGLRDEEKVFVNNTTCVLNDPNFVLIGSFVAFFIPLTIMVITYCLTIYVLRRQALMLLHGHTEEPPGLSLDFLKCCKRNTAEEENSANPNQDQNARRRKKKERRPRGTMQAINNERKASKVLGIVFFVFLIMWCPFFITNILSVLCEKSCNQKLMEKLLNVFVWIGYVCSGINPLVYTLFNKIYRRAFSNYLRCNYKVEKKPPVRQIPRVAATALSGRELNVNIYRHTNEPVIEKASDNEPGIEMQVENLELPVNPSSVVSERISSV
Kind of assay: Inhibition of human 5HT2C receptor.

For assay [6], the target named is T1, 5-hydroxytryptamine receptor 6. Kind of assay: Antagonist activity at human 5HT6 receptor expressed in HEK293F cells assessed as inhibition of 5-HT-stimulated cAMP production after 30 mins by HTRF assay. Type of assay: functional, cell-based. Put shortly: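 HEK-293F cells stably expressing human 5-HT6 receptor. Compounds were tested against 5-HT-stimulated cAMP production, with cAMP read by homogeneous time-resolved fluorescence (HTRF). Antagonism expressed as Imax and IC50. Data are mean ± SEM of three experiments.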
On the technique in general: Cyclic AMP is a second messenger, typically raised through Gs and lowered through Gi signalling.

For assay [7] the target is unchanged. Kind of assay: Inhibition of [3H]LSD binding to human recombinant 5HT6 receptor expressed in HEK293 cells at 100 nM after 60 mins by liquid scintillation counting. In kind it is cell-based. Put shortly:
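Single-point competition at 100 nM test compound against [3H]-LSD on membranes from HEK-293 cells expressing recombinant human 5-HT6 receptor. Percent inhibition of radioligand binding reported.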

Sodium-dependent serotonin transporter, sequence (P31645 whole entry): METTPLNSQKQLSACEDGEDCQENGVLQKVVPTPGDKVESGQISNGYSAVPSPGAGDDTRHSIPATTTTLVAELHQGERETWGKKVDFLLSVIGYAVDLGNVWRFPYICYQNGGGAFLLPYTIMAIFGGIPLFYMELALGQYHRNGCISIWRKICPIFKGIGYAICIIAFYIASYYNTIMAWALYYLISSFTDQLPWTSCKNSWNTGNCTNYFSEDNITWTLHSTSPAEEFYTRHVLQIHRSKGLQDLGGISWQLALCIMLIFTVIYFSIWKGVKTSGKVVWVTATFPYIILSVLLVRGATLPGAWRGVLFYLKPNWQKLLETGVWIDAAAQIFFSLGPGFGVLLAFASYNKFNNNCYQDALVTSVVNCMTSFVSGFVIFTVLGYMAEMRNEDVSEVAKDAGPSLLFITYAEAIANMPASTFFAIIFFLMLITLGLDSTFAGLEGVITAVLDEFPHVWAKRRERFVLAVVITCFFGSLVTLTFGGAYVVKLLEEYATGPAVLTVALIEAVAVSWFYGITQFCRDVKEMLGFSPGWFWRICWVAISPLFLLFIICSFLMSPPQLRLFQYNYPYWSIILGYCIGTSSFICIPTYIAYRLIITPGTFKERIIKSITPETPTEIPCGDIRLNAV
T1 sequence (P50406 whole entry): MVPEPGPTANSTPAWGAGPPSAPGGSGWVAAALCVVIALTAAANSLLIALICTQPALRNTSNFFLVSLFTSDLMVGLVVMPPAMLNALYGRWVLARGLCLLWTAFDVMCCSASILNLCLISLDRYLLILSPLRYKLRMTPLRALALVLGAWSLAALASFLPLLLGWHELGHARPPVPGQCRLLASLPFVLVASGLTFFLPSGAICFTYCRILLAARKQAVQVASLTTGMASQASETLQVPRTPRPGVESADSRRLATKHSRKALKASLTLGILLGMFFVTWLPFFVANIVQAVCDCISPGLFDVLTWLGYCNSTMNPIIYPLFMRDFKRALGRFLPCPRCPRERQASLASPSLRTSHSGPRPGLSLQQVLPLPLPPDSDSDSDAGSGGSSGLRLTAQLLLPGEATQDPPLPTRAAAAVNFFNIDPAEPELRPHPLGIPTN

Take `O=S(=O)(Nc1ccc2c(c1)/C(=N/NC1=NCCN1)CC2)c1c(Cl)nc2sccn12`: the IC50 was > 10000 nM in assay [1], > 1000 nM in assay [4], > 10000 nM in assay [5] and 176 nM in assay [6]. Besides, the Imax in assay [2] was found to be 173%. Further, in assay [3], the Ki stood at 2.2 nM. Moreover, the inhibition in assay [7] is > 80%.
Consider `Cl.N=C(N)N/N=C1\CCc2ccc(NS(=O)(=O)c3c(Cl)nc4sccn34)cc21`, for which the IC50 in assay [1] is > 10000 nM; in assay [4], > 1000 nM; in assay [5], > 10000 nM; in assay [6], 96 nM. Moreover, in assay [2], the Imax was determined as 127%. Also, the Ki in assay [3] was found to be 1.2 nM. The inhibition in assay [7] was > 80%.
As for `CC1Cc2ccc(NS(=O)(=O)c3c(Cl)nc4sccn34)cc2/C1=N/NC(=N)N.Cl` (racemic), the IC50 in assay [1] is > 1000 nM; in assay [4], > 1000 nM; in assay [5] it was > 1000 nM; in assay [6], 58 nM. In addition, the Imax in assay [2] amounted to 157%. Further, in assay [3], the Ki came to 1.6 nM. In assay [7], the inhibition is > 80%.

Broadly, the IC50 is the point on the concentration scale where inhibition reaches its midpoint. The Ki is the equilibrium dissociation constant of an inhibitor or competing ligand from its target. One may read the inhibition as the change of the read-out against control, counted positive when it falls.
